Laboratory results taken from ChEMBL document CHEMBL1148895, “New cytotoxic cyclic peptides and dianthramide from Dianthus superbus” (J Nat Prod, 2004).
In brackets after ≈: the same amount, converted by molar mass. Residues, ends and D or L forms follow the SMILES beside them.

Tests used:
[1] = test system: MDA-MB-231; test: Cytotoxicity against human MDA-MB-231 cells after 3 days by MTT assay; type: functional, cell-based; conditions: MDA-MB-231, 72 h
Method in brief: (§1)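 Freshly trypsinized cells were seeded at 5000-10 000 per well, with compounds added from a DMSO-diluted stock. After 3 days of culture, attached cells were incubated with MTT (0.5 mg/mL) for 1 h and then solubilized in DMSO. Absorbance was read at 550 nm. IC50 is the concentration that reduced cell growth by 50%.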

[2] = test system: MCF7; test: Cytotoxicity against human MCF7 cells after 3 days by MTT assay; type: functional, cell-based; conditions: MCF7, 72 h; method in brief: as §1
[3] = test system: HepG2; test: Cytotoxicity against human HepG2 cells after 3 days by MTT assay; type: functional, cell-based; conditions: HepG2, 72 h
Method in brief: (§2)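 Freshly trypsinized cells were seeded at 5000-10 000 per well, with compounds added from a DMSO-diluted stock. After 3 days of culture, attached cells were incubated with MTT (0.5 mg/mL) for 1 h and then solubilized in DMSO. Absorbance was read at 550 nm.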

[4] = test system: A549; test: Cytotoxicity against human A549 cells after 3 days by MTT assay; type: functional, cell-based; conditions: A549, 72 h; method in brief: as §2
[5] = Cytotoxicity against human Hep3B cells after 3 days by MTT assay; type: functional, cell-based, Hep 3B2; conditions: 72 h; method in brief: as §1

| Compound | IC50 [1] [µg/mL] | IC50 [2] [µg/mL] | IC50 [3] [µg/mL] | IC50 [4] [µg/mL] | IC50 [5] [µg/mL] |
| --- | --- | --- | --- | --- | --- |
| CC[C@H](C)[C@@H]1NC(=O)[C@@H]2CCCN2C(=O)[C@@H]2CCCN2C(=O)[C@H](CC(C)C)NC(=O)[C@H](CO)NC(=O)CNC(=O)[C@H](Cc2ccccc2)NC1=O (cyclo(FGSLPPI)) | > 20 | > 20 | > 20 | > 20 | > 20 |
| CC[C@H](C)[C@@H]1NC(=O)[C@@H]2CCCN2C(=O)CNC(=O)[C@H](C(C)C)NC(=O)[C@H](Cc2ccccc2)NC(=O)[C@H](CO)NC1=O (cyclo(FVGPIS)) | > 20 | > 20 | 2.37 (≈ 3.95 µM) | > 20 | > 20 |
| CC[C@H](C)[C@@H]1NC(=O)[C@H](C(C)C)NC(=O)[C@H](Cc2ccc(O)cc2)NC(=O)[C@H](Cc2ccccc2)NC(=O)[C@@H]2CCCN2C(=O)CNC1=O (cyclo(FYVIGP)) | > 20 | > 20 | 17.2 (≈ 25.4 µM) | > 20 | > 20 |
| COC(=O)c1ccc(OC)cc1NC(=O)c1ccccc1O [4-METHOXYDIANTHRAMIDE B] | > 20 | > 20 | 4.08 (≈ 13.5 µM) | > 20 | 16 (≈ 53.2 µM) |
| COc1cccc2c1C(=O)c1c(O)c3c(c(O)c1C2=O)C[C@@](O)(C(=O)CO)C[C@@H]3O[C@H]1C[C@H](N)[C@H](O)[C@H](C)O1 [DOXORUBICIN] | 0.73 (≈ 1.34 µM) | 1.21 (≈ 2.23 µM) |  |  | 0.31 (≈ 0.57 µM) |
